Compound activity (PubChem BioAssay)
Sampled rows, rich in hits. Any-hit rate of the full collection: about 1.6%.
STEP block = inhibitors of human striatal-enriched phosphatase STEP. inhibition, % at 20 µM. actives 0.25% (n = 360,000). P54829. recombinant STEP, OMFP fluorogenic substrate, fluorescence;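 active = inhibition at 20 µM, scaled per plate between control wells, above about 37%, limit read from the data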;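 note: 0% = DMSO with enzyme and substrate and 100% = substrate only without enzyme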
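System: STEP phosphatase, cell-free reaction; Buffer or medium: Bis-Tris pH 6.0 buffer with DTT, detergent; Incubation: 20 min at room temperature, dark; Measured by: fluorescence, 480/540 nm.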
Scp1 inh = blocks human Scp-1 phosphatase activity; AID 493091; inhibition, % at 20 µM; Q9GZU7; Recombinant Scp1, phosphopeptide, malachite green phosphate absorbance; actives 0.88% (n = 340,000);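 active = inhibition above about 50% at 20 µM, limit read from the data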;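 note: plate controls were DMSO wells with enzyme for no effect and wells lacking enzyme for full effect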
Target sequence (Q9GZU7 76-261 limits assumed): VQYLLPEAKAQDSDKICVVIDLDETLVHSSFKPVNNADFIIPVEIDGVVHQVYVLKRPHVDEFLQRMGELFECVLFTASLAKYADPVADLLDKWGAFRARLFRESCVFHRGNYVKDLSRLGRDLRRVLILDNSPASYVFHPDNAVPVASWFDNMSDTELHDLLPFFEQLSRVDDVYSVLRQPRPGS
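Material: truncated SCP-1 phosphatase (76-261aa) / Buffer or medium: 50 mM Tris acetate pH 5.5, 0.005% Tween-20, 10 mM MgCl2 / Compound dosing: one concentration, 20 µM, with 1.0% DMSO / Incubation: 45 min room-temperature reaction, 5 min colour, 30 min stabiliser / Detection: colorimetric free-phosphate detection, absorbance 630 nm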
SUMO1 PPI mod = SUMO1-SIM interaction modulation. P63165. SUMO1 binding to a labelled peptide, TR-FRET, 1 h. inhibition, % at 20 µM. actives 0.33% (n = 360,000); in the data active = inhibition above about 37%
Target sequence (P63165 whole entry, looked up): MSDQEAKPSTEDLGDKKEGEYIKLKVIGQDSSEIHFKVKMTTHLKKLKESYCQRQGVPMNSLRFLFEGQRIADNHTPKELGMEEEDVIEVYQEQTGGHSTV
DNMT1 block = blocks human DNA methyltransferase DNMT1; AID 588458; inhibition (reported as % activation of signal), % at 10 µM; actives 0.83% (n = 360,000); DNMT1 molecular beacon, Hinp1I cleavage, fluorescence; P26358; in the data active = inhibition above about 50%
LMPTP inh = LMPTP (human) inhibition; P24666; recombinant LMPTP-A, OMFP fluorogenic substrate, fluorescence intensity; inhibition, % at 20 µM; actives 0.22% (n = 360,000); AID 651560;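 active = compounds that cut the enzyme signal by at least half of the control window in the single-dose screen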;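 note: plate controls were DMSO wells with enzyme plus substrate for no effect and substrate without enzyme for full effect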
Target sequence (P24666 whole entry, looked up): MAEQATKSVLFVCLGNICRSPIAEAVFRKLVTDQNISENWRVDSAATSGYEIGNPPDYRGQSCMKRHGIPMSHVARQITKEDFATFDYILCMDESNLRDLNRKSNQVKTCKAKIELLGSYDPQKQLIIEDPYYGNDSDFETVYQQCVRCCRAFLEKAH
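material = LMPTP-A | quantity = 0.625 nM enzyme | reagent = OMFP substrate, 400 µM final | buffer or medium = Bis-Tris pH 6.0, DTT, detergent | detection = endpoint fluorescence intensity from OMFP dephosphorylation | dosing = single 20 µM dose | read-out basis = % inhibition relative to no-enzyme and uninhibited control wells | control set = no-enzyme and uninhibited controls | timing = 50 min at room temperature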
F508del corr = correctors of CFTR F508del function in bronchial epithelial cells; AID 720511; actives 0.36% (n = 350,000); CFBE cells, YFP halide quenching; stimulated with forskolin plus potentiator P3; % fluorescence drop versus neutral controls; activity (quench increase), % at 7.58 µM;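 active = mean added fluorescence quench of at least 8% versus neutral control, with both replicates also reaching 8%; inconclusive = only one of the mean or replicate conditions met; inactive = mean below 8% and not both replicates reaching 8%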;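 note: cells transiently co-express mutant CFTR-F508del with the halide-sensitive YFP; corrector assay measuring rescue of mutant channel to the surface after 24 h compound exposure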
* hit, by the source's call; ? = inconclusive; . = not tested or not shown; ! = not active in a repeat.

SMILES | STEP block | Scp1 inh | SUMO1 PPI mod | DNMT1 block | LMPTP inh | F508del corr
Cc1ccc(-c2nc3ncccc3o2)cc1NC(=O)COc1ccccc1 | 0 | -1 | 5 | -1 | 1 | 1
N/C(=N\OC(=O)c1cccc(F)c1)c1cccc([N+](=O)[O-])c1 | 10 | -5 | -10 | 3 | -1 | 0
CCNC(=O)C[C@@H]1C=C[C@@H](NC(=O)NC2CCCCC2)[C@H](CO)O1 | . | . | . | . | . | 8.8*
COc1cccc(NC(=O)c2cnc(SCC(=O)NCc3ccc4c(c3)OCO4)n(C)c2=O)c1 | 2 | 1 | -47 | -2 | 1 | 8.1*
CN1C(=O)c2cc(NC(=O)Cc3ccccc3)ccc2OC[C@@H]2O[C@H](CC(=O)NCc3ccc(Cl)cc3)CC[C@H]21 | . | . | . | . | . | 10*
COc1ccccc1-c1cc(C(=O)Nc2cccnc2Cl)no1 | -1 | -4 | 47* | -4 | 1 | -2
Cn1c(=O)c2c(-c3ccccc3)n(-c3ccc(N)cc3)cc2n(C)c1=O | 3 | . | 42* | 40 | 13 | -1
COCC(=O)Nc1ccc2c(c1)OC[C@@H](C)N(C(=O)c1cccnc1)C[C@H](C)[C@H](OC)CN(C)C2=O | . | . | . | . | . | -2
Cc1cc(C(=O)COC(=O)c2cc(O)c3ccccc3c2O)c(C)n1CC1CCCO1 (stereo unspecified) | 1 | 74* | 31 | -30 | 2 | .
COc1ccccc1-c1cc(NC=O)c2ncc(-c3cccc(C(F)(F)F)c3)n2c1 | 0 | . | -30 | -12 | 6 | 1
CS/C(=N\S(=O)(=O)c1cccs1)NC(=O)CSc1nc2ccccc2s1 | 1 | 10 | 38*! | 2 | 4 | -1
Cc1cccc(C(=O)OCC(=O)N2CC(C)OC(C)C2)c1C (stereo unspecified) | 0 | 1 | -6 | 1 | -1 | -1
CCCCn1c(NC(=O)c2ccccc2Cl)c(C#N)c2nc3ccccc3nc21 | 0 | -4 | 53* | 76* | 17 | .
CCc1ccc(NC(=O)CCn2c(=O)c3cccn3c3ccccc32)cc1 | -1 | -8 | 1 | -3 | 3 | 1
CCN1CCN(Cc2ccc(NC(=O)c3ccc(C)c(/C=C/c4cnc(Nc5cc(N6CCNCC6)nc(C)n5)cn4)c3)cc2C(F)(F)F)CC1 | -9 | -3 | 87* | -38 | 1 | .
C[C@H]1CN([C@@H](C)CO)C(=O)Cc2cc(NS(=O)(=O)c3cn(C)cn3)ccc2O[C@@H]1CN(C)Cc1ccc(C(=O)O)cc1 | . | . | . | . | . | -2
CN(C)C(=O)c1cccc(-c2ccccc2[C@@H]2[C@@H](C#N)N(C(=O)C3CCCC3)[C@@H]2CO)c1 | . | . | . | . | . | -1
CC1(c2ccc(Cl)cc2Cl)NC(=O)N(CC(=O)Nc2ccc3[nH]c(=O)[nH]c3c2)C1=O (stereo unspecified) | 3 | -7 | 54* | -1 | 0 | 1
C=CCN(CC=C)S(=O)(=O)c1ncn[nH]1 | 2 | 0 | 44* | 41 | -3 | .
OCCNC1=NCCN1 | 7 | 18 | 6 | 3 | -7 | .
Cc1cc(N)ccc1N1CCCC1 | 24 | 3 | 2 | 83* | 68* | .
CCOC(=O)C1=C(C)N=c2sc(=Cc3ccc(OCC(=O)O)cc3)c(=O)n2C1c1ccc(SC)cc1 (stereo unspecified) | 94* | . | 107* | 89* | 65* | 0
O=S(=O)(Nc1ccc(Br)cc1)c1cccc(NC(=S)NCCN2CCOCC2)c1 | 15 | -9 | 0 | -1 | -1 | -2
COc1ccc([N+](=O)[O-])cc1Nc1c2ccccc2nc2ccccc12 | -4 | 1 | 2 | 5 | 34 | 13*
O=C(NCCN1CCN(c2cccc(Cl)c2)CC1)c1ccc(CSc2nc3ccncc3[nH]2)cc1 | 1 | -1 | 5 | -11 | 83* | .
Cc1cc2nnc(SCC(=O)NCc3ccco3)n2c2ccccc12 | -4 | -4 | 6 | 1 | 0 | 9.8*
O=C(OCc1ccc(Br)cc1)c1cc([N+](=O)[O-])ccc1N1CCOCC1 | 1 | . | -25 | 0 | 2 | 8.4*
